Bioassay records as filed in PubChem.
PfM18AAP inh-1 = blocks P. falciparum M18 aspartyl aminopeptidase; recombinant PfM18AAP, H-Glu-NHMec fluorogenic cleavage; inhibition, % at 7.35 µM; 290,000 compounds, 1.2% hits;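 active = inhibition above the campaign mean inhibition over all tested compounds plus 3 SD, cut at about 28% in these data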;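 note: 0% = plate median of test compound wells and 100% = 2 mM ZnCl2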
HGIII-sPLA2 inh = Inhibits HGIII-sPLA2 liposome hydrolysis, primary screen; Q9NZ20; QFRET BODIPY PC-A2 liposome hydrolysis, fluorescence; inhibition, % at 12.2 µM; 370,000 compounds, 0.56% hits;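 active = inhibition above mean plus 3 SD of compounds lying within the high and low control bounds, cut at about 19% in these data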;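 note: 0% = median of test compound wells and 100% = no enzyme DMSO wells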
NRP1-CendR mod = alters CendR peptide binding to human NRP-1. O14786. FAM-RPARPAR peptide binding to NRP-1, fluorescence polarization. inhibition, % at 25 µM. 360,000 compounds, 0.85% hits. AID 602438;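 active = inhibition or corrected inhibition above about 18%, plus a signal ratio from 0.5 to 1.5, limit read from the data, passing the limit was not always enough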
Target sequence (O14786 whole entry, looked up): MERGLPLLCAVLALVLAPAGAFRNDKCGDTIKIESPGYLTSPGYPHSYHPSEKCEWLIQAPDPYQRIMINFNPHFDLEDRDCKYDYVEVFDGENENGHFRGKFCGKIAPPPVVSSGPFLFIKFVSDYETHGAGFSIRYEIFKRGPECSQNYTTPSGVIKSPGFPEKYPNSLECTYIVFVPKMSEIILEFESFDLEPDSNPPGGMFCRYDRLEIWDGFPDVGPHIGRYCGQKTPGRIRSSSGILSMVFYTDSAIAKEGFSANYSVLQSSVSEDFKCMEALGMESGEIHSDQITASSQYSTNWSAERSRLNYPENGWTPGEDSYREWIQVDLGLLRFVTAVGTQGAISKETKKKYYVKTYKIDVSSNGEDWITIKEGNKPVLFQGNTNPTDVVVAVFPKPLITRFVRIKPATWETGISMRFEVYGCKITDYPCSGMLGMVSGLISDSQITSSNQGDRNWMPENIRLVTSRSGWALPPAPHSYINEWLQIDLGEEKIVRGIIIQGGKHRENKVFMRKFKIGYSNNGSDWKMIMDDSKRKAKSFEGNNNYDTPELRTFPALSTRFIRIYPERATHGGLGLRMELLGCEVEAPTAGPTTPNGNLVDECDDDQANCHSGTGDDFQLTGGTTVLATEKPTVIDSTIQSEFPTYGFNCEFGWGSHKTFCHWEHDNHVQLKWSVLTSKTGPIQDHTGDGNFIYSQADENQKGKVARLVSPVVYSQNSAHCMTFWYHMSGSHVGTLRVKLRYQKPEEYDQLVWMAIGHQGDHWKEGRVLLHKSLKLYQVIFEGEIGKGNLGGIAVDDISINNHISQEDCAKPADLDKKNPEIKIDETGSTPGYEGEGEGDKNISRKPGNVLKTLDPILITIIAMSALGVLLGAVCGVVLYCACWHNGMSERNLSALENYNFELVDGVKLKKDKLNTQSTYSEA
HTR2A ag = agonists of mouse serotonin 5-HT2A receptor (HTR2A) | CHO-K1 mHTR2A beta-arrestin complementation, luminescence; percent of 30 µM serotonin response | activation, % at 7.6 µM | 360,000 compounds, 0.66% hits;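 active = activation above a run cutoff, the mean activation of all tested compounds plus 3 SD, cut at about 14% in these data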;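 note: 0% = plate median of compound wells and 100% = 30 µM serotonin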
Arrestin-AP2 inh = human beta-arrestin and AP2 interaction inhibition. inhibition, % at 10 µM. AID 504490. 340,000 compounds, 0.31% hits. FITC-arrestin peptide / GST-AP2 beads, flow cytometry; AP2 beta2 appendage carries R879A mutation;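 active = inhibition above a set limit, near 3 SD of compounds lacking own fluorescence, cut at about 54% in these data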;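 note: plate controls were DMSO wells for no effect and 5 µM unlabelled arrestin peptide for full effect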
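Measured by: flow cytometry, FL1 (488/535 nm); Material: AP2 appendage R879A on GSH beads; Evaluation: percent response; Timing: pre-incubation 12 min, peptide binding 1 h, room temperature; Also added: 50 nM FITC-arrestin peptide; Medium: PBS with 0.05% Tween 20 and 0.1% BSA.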
Hep lipid drop = hepatic lipid droplet formation modulation | inhibition, % at 6.5 µM | AID 1656 | 240,000 compounds, 0.4% hits | AML12 mouse hepatocytes, oleate lipid droplets, BODIPY imaging;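 active = lipid droplet intensity inhibited by at least 50%, with more than 500 cells counted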
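Test system: AML12 hepatocytes (mouse); reagent: oleate loading, 100 µM; dosing: one dose, 6.5 µM compound; incubation: overnight exposure; signal: fluorescence imaging, 20x objective, two fields per well; read-out basis: % inhibition of corrected integrated BODIPY droplet signal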
PfM18AAP inh-2 = PfM18AAP inhibition, confirmation; shares compounds with PfM18AAP inh-1; recombinant PfM18AAP, H-Glu-NHMec fluorogenic cleavage; inhibition, % at 7.35 µM; 2,400 compounds, 28% hits; AID 2170;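 active = mean inhibition over replicate wells above the hit cutoff set for the earlier primary screen, cut at about 29% in these data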;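 note: 0% = median of test compound wells and 100% = 2 mM ZnCl2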
CTSL1 confirm = counter-screen for PFM18AAP inhibitors: confirmation of human cathepsin L inhibitors | 2,400 tested, under 10 active | purified cathepsin L1, Z-Leu-Arg-MCA fluorescence | shares compounds with PfM18AAP inh-1 | inhibition, % at 5.96 µM;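 active = average inhibition across replicates above the hit cutoff set in the earlier primary screen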;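 note: 0% = median of test compound wells and 100% = Z-Phe-Ala-diazomethylketone 1 µM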
Active calls of the source: *; x = not tested or not shown. Hits are enriched below; roughly 3.3% of the tested compounds scored in any of these assays.

SMILES	PfM18AAP inh-1	HGIII-sPLA2 inh	NRP1-CendR mod	HTR2A ag	Arrestin-AP2 inh	Hep lipid drop	PfM18AAP inh-2	CTSL1 confirm
Nc1nonc1C(=Nc1ccccc1)NO	43*	-4	-6	-3	7	x	31*	0
CN1[C@@H](Cc2ccccc2)COc2cccc(N3CCSCC3)c2S1(=O)=O	x	3	x	x	x	x	x	x
Cc1sc(-n2c(C)cc(/C=N/n3cnnc3)c2C)c(C#N)c1C	36*	x	-10	-2	-1	x	27	1
CC12CCC(=O)N1C(C(=O)OCC(=O)Nc1cccc(S(=O)(=O)N3CCCCCC3)c1)CS2 (stereo not given)	3	-5	-6	-4	3	-3	x	x
COc1ccc2cc(C3CC=C(CO)CN3S(=O)(=O)c3ccccc3[N+](=O)[O-])n(C(=O)OC(C)(C)C)c2c1 (stereo not given)	x	-47	1	-2	x	x	x	x
N/C(=N\N=C\c1ccc(O)c(O)c1)c1nonc1N	43*	16	1	-1	2	15	25	3
O=C1C=C(Nc2cccc(O)c2)CC(c2ccco2)C1 (stereo not given)	44*	-2	-1	-4	3	13	-34	2
CCOC(=O)c1c(NC(=O)OC)sc(C(=O)N(CC)CC)c1C	33*	1	0	-2	10	-4	-1	-6
COc1cccc(NC(=O)NNC(=O)CCc2ccc(O)c(O)c2)c1	73*	-3	3	3	-2	11	52*	1
CC[n+]1c(/C=C(/C)SC)sc2ccccc21	49*	17	2	5	2	-15	-52	-4
CNC(=S)/N=C(/Nc1ccccc1)c1ccccc1	44*	10	5	1	-16	-2	-28	0
Cc1[nH]c(=S)c(C#N)c(C)c1CCC#N	38*	2	14	2	26	8	37*	1
Cc1ccc2oc(=O)c(/C=C(\O)c3ccco3)nc2c1	50*	-6	-9	-5	-5	-1	21	4
COc1ccc2[nH]c3c(c2c1)CCN1C(=O)N([C@@H](C)C(=O)NCCc2ccc(OC)c(OC)c2)C(=O)[C@]31C	-2	-14	-16	4	5	x	x	x
O=C(C1CCCN1S(=O)(=O)c1cccc2ccccc12)N1CCN(c2ccccc2)CC1 (stereo not given)	x	-11	x	x	x	x	x	x
Cn1ncc2c(Nc3ccc(Br)cc3)nc(Nc3ccc(Br)cc3)nc21	-4	-2	-10	0	-16	18	x	x
O=C(Nc1nccs1)C(c1ccccc1)N1CCCCC1 (stereo not given)	4	-6	2	-6	0	-3	x	x
COCCCNC(=S)NNC(=O)c1cc(Cl)c(O)c(Cl)c1	47*	6	3	-1	12	26	19	4
COC(=O)[C@]12C[C@H](CC(=O)NCc3cccc4ccccc34)C(=O)N(Cc3ccccc3)C1=C[C@H](COCc1ccccc1)O[C@@H]2C	x	-13	x	x	x	x	x	x
CC(=O)N1CCN(c2ccc(N=Cc3c(O)n(Cc4ccccc4)c(=O)[nH]c3=O)cc2)CC1	33*	-9	-2	0	19	-5	-59	-8
O=C(Cc1csc(N2CCOCC2)n1)N/N=C/c1ccc(O)c(O)c1O	47*	-6	-13	-2	13	-2	16	-3
CN(C)/N=C/c1ccc([N+](=O)[O-])cc1[N+](=O)[O-]	34*	2	-11	-2	17	-24	-20	2
Cc1c(C)n(CCc2ccccc2)c2ncnc(NCCCO)c12	-14	-24	9	3	20	-4	x	x
COc1ccccc1/C=C(\C#N)C(=O)c1cccn1C	10	-1	6	-6	34	x	x	x
COc1ccc(OC)c(Nc2nc(=O)c3cccnc3s2)c1	54*	x	18	-2	10	-3	26	-6
SMILES	PfM18AAP inh-1	HGIII-sPLA2 inh	NRP1-CendR mod	HTR2A ag	Arrestin-AP2 inh	Hep lipid drop	PfM18AAP inh-2	CTSL1 confirm
CN1CCc2c(sc(/N=C/c3c[nH]c4ccccc34)c2C#N)C1	8	-12	134	0	6	-3	x	x
CCOC(=O)[C@@]12CN(C(=O)OC(C)(C)C)CC=C1N(Cc1ccc(OC)cc1)C(=O)[C@H]2CC(=O)NCCCCc1ccccc1	x	-19	x	x	x	x	x	x
COc1cc(/C=N/n2c(-c3ccccc3)n[nH]c2=S)cc(OC)c1O	32*	13	1	0	13	8	-7	-3
NC(=O)c1ccc(-n2nnnc2SCC(=O)c2ccc(O)c(O)c2)cc1	51*	-14	-57	4	15	-6	29*	-1
CC(=O)C1=C(C)N(Cc2ccc(F)cc2)C(=S)NC1c1ccc(Br)cc1 (stereo not given)	x	-1	x	x	x	x	x	x
C/C(=N\Nc1nc2ccccc2[nH]1)c1ccc2c(c1)OCO2	23	2	-1	-6	-3	32	x	x
O=C(CCS(=O)(=O)c1ccc(F)cc1)Nc1nc(-c2ccncc2)cs1	52*	1	16	7	-7	-10	18	1
CCCCOC(=O)Nc1ccc(S(=O)(=O)Nn2cnnc2)cc1	50*	4	4	3	5	-4	50*	0
OCCN1CCN(C(=S)c2ccc(Cl)cc2)CC1	43*	-2	-186	-5	4	9	8	5
Cc1ccc(NC(=S)Nn2cnnc2)c(C)c1	72*	4	10	8	0	1	65*	0
CCN(CC)c1ccc2c(c1)CCCN2	32*	x	x	x	x	-22	-8	-4
COc1cc2sc3cc(NCC[C@@H]4CCCN4C)ccc3c(=O)c2cc1OC	x	-7	9	-5	6	x	x	x
COC(=O)C(Cc1ccccc1)OS(N)(=O)=O (stereo not given)	1	6	5	-6	22	2	x	x
O=c1ccn([C@@H]2O[C@H](CNCc3ccccc3)[C@@H](O)[C@H]2O)c(=O)[nH]1	x	3	3	1	x	x	x	x
Cc1cccc2nc(-c3ccccc3)c(-c3ccc(CN4CCC5(CC4)CNc4ccccc45)cc3)nc12	x	12	x	x	x	x	x	x
COCc1cc(C)nc(SCC(=O)c2ccc(O)c(O)c2)c1C#N	62*	-18	-59	-1	11	12	39*	-2
CN(C)C=Nc1nc2c(Br)ccc(Br)c2cc1C(=O)NCC(C)(C)C	x	2	x	x	x	x	x	x
Cc1nn(-c2ccccc2)c(Cl)c1C(=O)OCC(=O)NCCc1ccccc1	-9	-7	-2	0	-13	2	x	x
CCc1nnc(N/N=C/c2ccccc2Cl)n1N	39*	10	-6	-1	8	x	-53	0
CC(=O)Nc1ccc(SCC(=O)c2cc(C)n(-c3ccccc3)c2C)cc1	6	0	1	-4	-2	-20	x	x
CN1CCN(C(=O)c2ccc(-c3cnc4cccnn34)cc2)CC1	x	8	8	-3	x	x	x	x
